Screening results (PubChem)
The list is a sample of the results.
MrgX1 ag – agonists of human MrgX1 receptor, primary screen, HEK293 cells, Fluo-4 calcium flux; Fluo-4 calcium fluorescence, agonist mode; active compounds read high; 0.44% of 310,000 active; AID 588627, 2011; B-score at 10 µM; Mas-related G-protein coupled receptor member X1 (Homo sapiens), Q96LB2;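 active means calcium response B-score plate-corrected fluorescence ratio at least 3 library SD, with starting fluorescence B-score inside 5 SD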
Target sequence (Q96LB2 whole entry, looked up): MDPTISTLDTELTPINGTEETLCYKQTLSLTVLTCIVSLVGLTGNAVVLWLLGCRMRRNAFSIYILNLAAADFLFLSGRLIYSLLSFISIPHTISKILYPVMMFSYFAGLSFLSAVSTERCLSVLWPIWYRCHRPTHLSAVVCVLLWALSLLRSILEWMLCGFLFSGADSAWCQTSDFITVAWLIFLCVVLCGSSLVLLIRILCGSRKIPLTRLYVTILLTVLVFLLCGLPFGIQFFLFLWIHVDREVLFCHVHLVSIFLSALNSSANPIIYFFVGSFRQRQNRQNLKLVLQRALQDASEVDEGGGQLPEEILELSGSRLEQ
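Material: HEK293 cells stably expressing human MrgX1 receptor | Quantity: 15,000 cells per well | Times: Cells plated overnight, dye loaded 0.5 h 37 °C, 0.5 h room temperature | Measured by: Kinetic Fluo-4 NW fluorescence of intracellular calcium | Control set: Positive and negative controls per plate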
RGS4 block – RGS4 inhibitors, primary screen, cell-based, HEK293 M3R inducible RGS4, calcium flux. AID 463165, 2010. 0.45% of 310,000 active. Regulator of G-protein signaling 4 (Homo sapiens), P49798. B-score at 10 µM. Fluo-4 calcium flux; active compounds read high; triggered by carbachol at its EC20;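 active means B-score, a plate-corrected calcium signal, over three deviations above library mean, with baseline fluorescence within five deviations of library mean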;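 further: RGS4 expression induced by doxycycline in cells with stable M3 receptor; B-score is computed from the integrated fluorescence ratio over baseline after carbachol; higher B-score means a larger calcium signal and so more RGS4 inhibition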
Target sequence (P49798 whole entry, looked up): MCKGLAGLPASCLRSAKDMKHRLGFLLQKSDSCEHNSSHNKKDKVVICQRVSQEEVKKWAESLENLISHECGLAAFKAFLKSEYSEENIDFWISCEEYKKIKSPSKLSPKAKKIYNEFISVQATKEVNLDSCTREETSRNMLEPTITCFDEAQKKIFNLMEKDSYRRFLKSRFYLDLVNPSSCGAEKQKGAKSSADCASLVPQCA
MrgX1 PAM – positive allosteric modulators of MrgX1, primary screen, HEK293 cells, Fluo-4 calcium flux | Mas-related G-protein coupled receptor member X1 (Homo sapiens), Q96LB2 | B-score at 10 µM | 0.63% of 310,000 active | FDSS; active compounds read high;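 active means plate-corrected calcium response at least 3 library SD above typical, normal starting fluorescence, not activating the receptor alone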;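 further: compound read alongside a low EC10 to EC30 dose of BAM8-22 agonist; peak minus trough fluorescence over baseline measured at the second addition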
RGS4 pot – RGS4 potentiators or activators, primary screen, cell-based, HEK293 M3R inducible RGS4, calcium flux; carbachol calcium flux Fluo4; active compounds read low; B-score at 10 µM; 0.92% of 310,000 active; AID 463111, 2010;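 active means B-score of the integrated calcium signal more than 4 SD below the library mean, with starting fluorescence not abnormally high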;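 further: negative B-score means reduced calcium response which marks RGS4 activation or potentiation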
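Detection: kinetic calcium fluorescence imaging with Fluo4-AM dye, 2 µM / Material: HEK293 cells with stable M3R and inducible RGS4 / Schedule: recording 10 s baseline at 1 Hz, 100 s post-agonist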
MrgX1 antagonist – antagonists of human MrgX1 receptor, primary screen, HEK293 cells, Fluo-4 calcium flux. Mas-related G-protein coupled receptor member X1 (Homo sapiens), Q96LB2. 1.3% of 310,000 active. BAM8-22 antagonism; active compounds read low. B-score at 10 µM;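 active means calcium-response B-score plate-corrected more than 3 library SD below zero, starting fluorescence within 5 deviations, no agonist response on first addition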;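 further: peak minus trough fluorescence over baseline after final BAM8-22 challenge near maximal dose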
RGS4 block valid – enhanced carbachol calcium response, M3R/RGS4 cells, RGS4 inhibitor project, cell-based, validation screen, HEK293 M3R/RGS4, calcium flux; shares compounds with RGS4 block; carbachol calcium Fluo-4 fluorescence; carbachol added at its EC20; 0 = buffer wells, 100 = carbachol control; 65% of 1,700 active; AID 492999, 2010; calcium response, % at 10 µM;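 active means duplicate-averaged calcium response above the buffer-only control mean plus 5 SD of those controls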;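 further: integrated fluorescence ratio F max minus min over baseline F0; higher response in RGS4-induced cells means RGS4 inhibition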
RGS4 uninduced – carbachol calcium response in non-induced M3R cells, confirmation, counter-screen for RGS4 inhibitor project, cell-based, HEK293 M3R; shares compounds with RGS4 block; carbachol calcium Fluo-4; submaximal (EC20) carbachol stimulus; buffer wells 0%, carbachol control wells 100%; activity (percent), % at 10 µM; 20% of 1,900 active; call rule not given here;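 further: RGS4 induction absent so cells express M3R without RGS4; higher means more calcium signal and flags a non-specific hit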
M3R basal Ca ctr – signal in non-induced cells without carbachol, RGS4 inhibitor counter-screen; shares compounds with RGS4 block; HEK293 M3R/RGS4 non-induced, Fluo-4 calcium, no carbachol; normalised: buffer wells 0%, carbachol wells 100%; AID 493001; 22% of 1,900 active; calcium response (agonist-mode artifact), % at 10 µM;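 active means duplicate-averaged calcium rise in uninduced cells above buffer wells' mean plus 5 SD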
Calls only.

How did COc1cc(/C=C2/C(=N)N3N=C(C(C)C)SC3=NC2=O)ccc1OS(=O)(=O)c1ccccc1 do in these assays?
MrgX1 ag: inactive; RGS4 block: inactive; MrgX1 PAM: inactive; RGS4 pot: inactive; MrgX1 antagonist: inactive

How did Cc1cc(=O)oc2c3c(cc(OCC(=O)N[C@@H](C)C(=O)O)c12)OC(C)(C)CC3 do in these assays?
MrgX1 ag: inactive; RGS4 block: inactive; MrgX1 PAM: inactive; RGS4 pot: inactive; MrgX1 antagonist: inactive; RGS4 uninduced: inactive; M3R basal Ca ctr: inactive

Results for Cc1cc2c(cc1S(=O)(=O)NC1CCCCC1C)OCC(=O)N2 (stereo unspecified) ?
MrgX1 ag: inactive; RGS4 block: inactive; MrgX1 PAM: inactive; RGS4 pot: inactive; MrgX1 antagonist: inactive

Results for Cc1nc2ccccc2c2c1CC(C(C)(Cl)Br)O2 (stereo unspecified) ?
MrgX1 ag: inactive; RGS4 block: inactive; MrgX1 PAM: inactive; RGS4 pot: inactive; MrgX1 antagonist: inactive

Results for COc1cc(C(=O)C(=O)c2ccc(O)c(OC)c2)ccc1O ?
MrgX1 ag: inactive; RGS4 block: inactive; MrgX1 PAM: inactive; RGS4 pot: inactive; MrgX1 antagonist: inactive

What do the screens show for `COc1ccc(-c2nc[nH]c2[N+](=O)[O-])cc1`?
MrgX1 ag: inactive; RGS4 block: inactive; MrgX1 PAM: inactive; RGS4 pot: inactive; MrgX1 antagonist: inactive

How did Cc1ccc(S(=O)(=O)N2CCCOC2CNC(=O)C(=O)NC2CCCCC2)cc1 (stereo unspecified) do in these assays?
MrgX1 ag: inactive; RGS4 block: inactive; MrgX1 PAM: inactive; RGS4 pot: inactive; MrgX1 antagonist: inactive; RGS4 block valid: inactive; RGS4 uninduced: inactive; M3R basal Ca ctr: inactive

How did CCCC(=O)Nc1cccc(NC(=O)c2ccc3c(c2)OCCO3)c1 do in these assays?
MrgX1 ag: inactive; RGS4 block: inactive; MrgX1 PAM: inactive; RGS4 pot: inactive; MrgX1 antagonist: inactive; RGS4 uninduced: inactive; M3R basal Ca ctr: inactive

How did Cc1ccccc1OCCNc1cc(N2CCCCC2)ccc1[N+](=O)[O-] do in these assays?
MrgX1 ag: inactive; RGS4 block: inactive; MrgX1 PAM: inactive; RGS4 pot: inactive; MrgX1 antagonist: inactive; RGS4 block valid: inactive; RGS4 uninduced: inactive; M3R basal Ca ctr: inactive

How did Nc1ccc(-c2cc(-c3cccc(N)c3)nc(-c3ccccc3)n2)cc1 do in these assays?
MrgX1 ag: inactive; RGS4 block: inactive; MrgX1 PAM: inactive; RGS4 pot: inactive; MrgX1 antagonist: inactive; RGS4 block valid: inactive; RGS4 uninduced: inactive; M3R basal Ca ctr: inactive

What do the screens show for `CCc1nn(CC(=O)NCCCN2CCOCC2)c(=O)c2cc3cc(F)ccc3n12`?
MrgX1 ag: inactive; RGS4 block: inactive; MrgX1 PAM: inactive; RGS4 pot: inactive; MrgX1 antagonist: inactive

Results for COc1ccc(C(=O)c2sc(Nc3ccccc3)nc2N)cc1 ?
MrgX1 ag: inactive; RGS4 block: inactive; MrgX1 PAM: inactive; RGS4 pot: inactive; MrgX1 antagonist: inactive; RGS4 block valid: inactive; RGS4 uninduced: inactive; M3R basal Ca ctr: inactive

How did COc1ccc(Br)cc1C(=O)Nc1ccc(Cc2ccncc2)cc1 do in these assays?
MrgX1 ag: inactive; RGS4 block: inactive; MrgX1 PAM: inactive; RGS4 pot: inactive; MrgX1 antagonist: inactive
